Measurements as given in ChEMBL document CHEMBL2424622, “Development of amino-pyrimidine inhibitors of c-Jun N-terminal kinase (JNK): kinase profiling guided optimization of a 1,2,3-benzotriazole lead” (Bioorg Med Chem Lett, 2013).
pIC50: −log10 of the molar value.

Columns and labels:
[1] = target: Ribosomal protein S6 kinase alpha-1 (Homo sapiens, UniProt Q15418); test: Competitive binding affinity to RPS6KA1 kinase domain 1 (unknown origin) at 10 uM in presence of ATP relative to control
[2] = target: T1, Serine/threonine-protein kinase DCLK2 (Homo sapiens) (UniProt Q8N568); test: Competitive binding affinity to DCAMKL2 (unknown origin) at 10 uM in presence of ATP relative to control
T1 sequence (whole entry): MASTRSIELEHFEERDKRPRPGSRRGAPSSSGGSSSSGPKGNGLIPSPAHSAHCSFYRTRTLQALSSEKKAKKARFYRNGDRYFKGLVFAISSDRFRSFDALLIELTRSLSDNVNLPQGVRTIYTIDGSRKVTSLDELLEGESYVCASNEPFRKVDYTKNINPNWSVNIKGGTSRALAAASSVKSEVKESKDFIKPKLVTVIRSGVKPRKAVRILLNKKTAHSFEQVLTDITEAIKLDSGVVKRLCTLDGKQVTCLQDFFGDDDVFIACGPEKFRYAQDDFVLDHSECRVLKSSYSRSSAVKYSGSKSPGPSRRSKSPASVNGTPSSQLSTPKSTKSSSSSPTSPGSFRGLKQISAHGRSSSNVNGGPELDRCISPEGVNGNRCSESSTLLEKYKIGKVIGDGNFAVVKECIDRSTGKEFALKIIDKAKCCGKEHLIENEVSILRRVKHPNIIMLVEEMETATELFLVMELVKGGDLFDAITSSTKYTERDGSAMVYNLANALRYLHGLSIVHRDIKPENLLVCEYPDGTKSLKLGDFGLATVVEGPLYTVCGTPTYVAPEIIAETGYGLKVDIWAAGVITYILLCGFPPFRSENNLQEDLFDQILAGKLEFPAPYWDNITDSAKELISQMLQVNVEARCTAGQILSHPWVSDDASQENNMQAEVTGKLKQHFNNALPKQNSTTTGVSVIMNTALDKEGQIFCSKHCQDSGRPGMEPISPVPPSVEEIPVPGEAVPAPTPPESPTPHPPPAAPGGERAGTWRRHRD

[3] = system: Tyrosine-protein kinase ABL1 (Homo sapiens), P00519 [M351T]; test: Competitive binding affinity to ABL1 M351T mutant (unknown origin) at 10 uM in presence of ATP relative to control
[4] = target: Serine/threonine-protein kinase 26 (Homo sapiens) (UniProt Q9P289); test: Competitive binding affinity to MST4 (unknown origin) at 10 uM in presence of ATP relative to control
[5] = system: Tyrosine-protein kinase ABL1 (Homo sapiens), P00519 [E255K]; test: Competitive binding affinity to ABL1 E255K mutant (unknown origin) at 10 uM in presence of ATP relative to control
[6] = target: Casein kinase II subunit alpha' (Homo sapiens) (UniProt P19784); test: Competitive binding affinity to CSNK2A2 (unknown origin) at 10 uM in presence of ATP relative to control
Outline: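 In vitro ATP-site competition binding assay across a diverse panel of 128 kinases, with each compound tested at a single concentration. Kinase binding is expressed relative to control.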

[7] = target: Tyrosine-protein kinase receptor UFO (Homo sapiens) (UniProt P30530); test: Competitive binding affinity to AXL (unknown origin) at 10 uM in presence of ATP relative to control
Homo sapiens = species: Homo sapiens; test: Competitive binding affinity to EGFR L747 to E749 deletion mutant, A750P mutant (unknown origin) at 10 uM in presence of ATP relative to control
[8] = system: T2, Receptor-type tyrosine-protein kinase FLT3 (Homo sapiens), P36888 [N841I]; test: Competitive binding affinity to FLT3 N841I mutant (unknown origin) at 10 uM in presence of ATP relative to control
T2 sequence (whole entry): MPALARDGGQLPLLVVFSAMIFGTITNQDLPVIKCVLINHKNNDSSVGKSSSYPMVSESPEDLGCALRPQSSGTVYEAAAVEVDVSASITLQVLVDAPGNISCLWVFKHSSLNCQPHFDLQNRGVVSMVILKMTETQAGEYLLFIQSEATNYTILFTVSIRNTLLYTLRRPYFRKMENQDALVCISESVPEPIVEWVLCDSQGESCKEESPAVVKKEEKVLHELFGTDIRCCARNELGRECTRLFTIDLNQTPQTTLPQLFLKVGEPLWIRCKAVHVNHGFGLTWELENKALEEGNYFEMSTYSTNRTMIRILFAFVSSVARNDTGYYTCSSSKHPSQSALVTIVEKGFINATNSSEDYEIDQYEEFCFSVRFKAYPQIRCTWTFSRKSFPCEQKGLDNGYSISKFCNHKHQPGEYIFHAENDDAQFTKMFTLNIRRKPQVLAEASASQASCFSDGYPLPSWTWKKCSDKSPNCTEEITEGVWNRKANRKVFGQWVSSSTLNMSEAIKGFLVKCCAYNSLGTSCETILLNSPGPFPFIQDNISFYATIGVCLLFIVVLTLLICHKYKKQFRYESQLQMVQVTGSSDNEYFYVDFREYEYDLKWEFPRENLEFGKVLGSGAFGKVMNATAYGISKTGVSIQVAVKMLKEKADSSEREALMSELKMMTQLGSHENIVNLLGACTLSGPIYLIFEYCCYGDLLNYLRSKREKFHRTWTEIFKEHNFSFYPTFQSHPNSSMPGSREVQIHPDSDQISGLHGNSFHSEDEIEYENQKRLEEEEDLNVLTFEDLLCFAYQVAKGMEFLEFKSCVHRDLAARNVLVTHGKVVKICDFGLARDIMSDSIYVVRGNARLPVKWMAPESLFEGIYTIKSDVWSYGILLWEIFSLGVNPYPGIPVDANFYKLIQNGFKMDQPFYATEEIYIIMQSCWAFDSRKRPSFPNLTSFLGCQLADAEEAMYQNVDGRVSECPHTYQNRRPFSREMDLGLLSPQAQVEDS

[9] = target: MAP kinase-interacting serine/threonine-protein kinase 1 (Homo sapiens, UniProt Q9BUB5); test: Competitive binding affinity to MKNK1 (unknown origin) at 10 uM in presence of ATP relative to control
[10] = target: Cyclin-dependent kinase 2/cyclin E1 (Homo sapiens, UniProt P24941); test: Inhibition of human recombinant CDK2/GST-tagged cyclin E expressed in baculovirus infected insect cells assessed as inhibition of 6XHis-tagged retinoblastoma protein (386 to 928) phosphorylation after 30 mins by scintillation counting analysis in presence of [gamma-33P]-ATP
Outline: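 CDK2 activity was measured as phosphorylation of a 6-histidine-tagged truncated retinoblastoma protein (amino acids 386–928) using [γ-33P]ATP.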

HCT-116 = test: Cytotoxicity against human HCT116 cells assessed as cell viability by WST-1 reduction assay; assay type: cell-based
Outline: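 Cytotoxicity was measured in an HCT-116 cell proliferation assay as reduction of WST-1 reagent. Values are the mean of at least three experiments.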

Row | Structure (SMILES) | inhibition [1] [%] | inhibition [2] [%] | inhibition [3] [%] | inhibition [4] [%] | inhibition [5] [%] | inhibition [6] [%] | inhibition [7] [%] | inhibition (Homo sapiens) [%] | inhibition [8] [%] | inhibition [9] [%] | pIC50 [10] | pIC50 (HCT-116)
1 | CS(=O)(=O)CCCOc1cccc2c1ccn2-c1ccnc(N[C@H]2CC[C@H](C(=O)N3CCC(O)CC3)CC2)n1 | > 85 | – | – | – | – | – | – | – | – | > 85 | – | –
2 | O=C([C@H]1CC[C@H](Nc2nccc(-n3nnc4ccccc43)n2)CC1)N1CCOCC1 | – | – | – | – | – | – | – | – | – | – | 5.70 | 4.70
3 | O[C@H]1CC[C@H](Nc2nccc(-c3n[nH]c4ccccc34)n2)CC1 | – | – | < 50 | 94 | < 50 | 98 | 100 | < 50 | 100 | – | – | –

Continued, in another order:

Row | inhibition [1] [%] | inhibition [2] [%] | inhibition [3] [%] | inhibition [4] [%] | inhibition [5] [%] | inhibition [6] [%] | inhibition [7] [%] | inhibition (Homo sapiens) [%] | inhibition [8] [%] | inhibition [9] [%] | pIC50 [10] | Structure (SMILES) | pIC50 (HCT-116)
4 | 91 | < 50 | < 50 | 76 | < 50 | 86 | 93 | < 50 | 97 | 70 | – | O[C@H]1CC[C@H](Nc2nccc(-n3ncc4ccccc43)n2)CC1 | –
5 | 66 | < 50 | < 50 | 80 | < 50 | < 50 | < 50 | < 50 | < 50 | < 50 | – | O[C@H]1CC[C@H](Nc2nccc(-n3ccc4ccccc43)n2)CC1 | –
6 | – | – | – | – | – | – | – | – | – | – | 6.44 | N[C@H]1CC[C@H](Nc2nccc(-n3nnc4ccccc43)n2)CC1 | 6.11
7 | 100 | < 50 | < 50 | 79 | < 50 | < 50 | < 50 | < 50 | 98 | 97 | 6.37 | O[C@H]1CC[C@H](Nc2nccc(-n3nnc4ccccc43)n2)CC1 | 5.92
